What is called IC50 is the midpoint of a concentration-inhibition curve. Read a low IC50 as inhibition by little substance. Usually inhibition stands for the share of the control response that was lost under treatment. A word on the Ki: it is a dissociation constant, usually derived from enzyme kinetics or from competition with a known ligand.

Experiment [1] deals with T1, purified human IDO (Homo sapiens, UniProt P14902). As to the kind of experiment: IDO assay. The format is biochemical. The settings on record: for inhibition at 100 µM: read-out: IDO inhibition at 100 μM (%). The procedure, abridged: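 Test compound, serially diluted in DMSO, mixed with 1 μg purified human IDO in 50 mM potassium phosphate, pH 6.5. Ascorbic acid, methylene blue, catalase and 200 μM L-tryptophan added; 1 h at 37°C. Stopped with 30% TCA, 15 min at 65°C, then centrifuged. Supernatant mixed 1:1 with Ehrlich's reagent at RT; kynurenine read at 480 nm. Screened at 100 μM; IC50 from lower concentrations; menadione as positive control; at least triplicate.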
T1 sequence (P14902 whole entry): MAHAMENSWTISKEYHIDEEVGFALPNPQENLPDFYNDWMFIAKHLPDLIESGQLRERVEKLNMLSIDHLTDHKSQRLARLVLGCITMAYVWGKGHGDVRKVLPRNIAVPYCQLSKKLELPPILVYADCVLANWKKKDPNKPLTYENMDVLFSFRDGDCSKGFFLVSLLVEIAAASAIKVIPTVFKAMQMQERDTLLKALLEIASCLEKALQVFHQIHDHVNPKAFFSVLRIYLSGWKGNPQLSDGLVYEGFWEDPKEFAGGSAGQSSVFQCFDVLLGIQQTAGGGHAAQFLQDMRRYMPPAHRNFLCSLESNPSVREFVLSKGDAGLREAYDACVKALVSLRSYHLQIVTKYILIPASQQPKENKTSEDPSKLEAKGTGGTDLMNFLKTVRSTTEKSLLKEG

The target of experiment [2] is T1, purified human IDO. Kind of experiment: Determination of inhibition pattern of IDO inhibitors. The format is biochemical. In short, it runs like this:
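Same kynurenine assay with purified human IDO (37°C, 1 h, Ehrlich's reagent, A480), run at five L-tryptophan concentrations crossed with four inhibitor concentrations, including zero. Mode of inhibition was taken from Lineweaver-Burk plots. Ki was calculated from the y-intercept, (1 + [I]/Ki)/Vmax. Independent measurements, at least triplicate.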

Take `O=C1c2cccc(O)c2C(=O)c2c(O)cc(CO)cc21` [Compound 1, aloe emodin]: in experiment [1], half-maximal inhibition (IC50) required 46.5 ± 1.51 µM and the inhibition at 100 µM worked out at 67.4 ± 2.53%. In experiment [2], this compound came in with an inhibition constant Ki of 85.3 µM.
In the case of `Cc1cc(=O)c2c(CO)cc(O)cc2o1` [Compound 10, 7-hydroxy-5-(hydroxymethyl)-2-methylchromone], the inhibition at 100 µM in experiment [1] amounted to 5.86 ± 3.08%.
Consider `Cc1cc(O)cc(O)c1` [Compound 11, 5-methylresorcinol], for which the inhibition at 100 µM in experiment [1] came out at 10.2 ± 1.75%.
`CC1=CC(=O)c2ccccc2C1=O` [Menadione, reference compound]: 3.71 ± 1.26 µM corresponded to half-maximal inhibition in experiment [1] (IC50).

The values above are taken from publication PMC5307915 (Pharmacognosy Magazine, 2017).
